Measured values reported in ChEMBL document CHEMBL4257467, “Synthesis and pharmaceutical characterization of site specific mycophenolic acid-modified Xenopus glucagon-like peptide-1 analogs” (Medchemcomm, 2018).
The source made the active and inactive calls. *1 amine or outer side, *2 acyl side, *3 side chain or, on linkers, in order; H or OH if unused. Where a SMILES comes first, the peptide text is derived from it. Side-chain parts run from the residue outwards. The star is where a group is joined. Mycophenolyl = COc1c(C)c2c(c(O)c1C/C=C(\C)CCC(=O)*)C(=O)OC2; γGlu = O=C(O)[C@H](CCC(=O)[*:2])N[*:1]; 12Ado = NCCCCCCCCCCCC(=O)O

Key:
[1] = biological target: Glucagon-like peptide 1 receptor (Homo sapiens, UniProt P43220); assay: Agonist activity at human GLP1 receptor expressed in HEK293 cells assessed as increase in cAMP level after 30 mins by HTRF method; type: functional, cell-based
Sequence of Glucagon-like peptide 1 receptor (P43220 whole entry): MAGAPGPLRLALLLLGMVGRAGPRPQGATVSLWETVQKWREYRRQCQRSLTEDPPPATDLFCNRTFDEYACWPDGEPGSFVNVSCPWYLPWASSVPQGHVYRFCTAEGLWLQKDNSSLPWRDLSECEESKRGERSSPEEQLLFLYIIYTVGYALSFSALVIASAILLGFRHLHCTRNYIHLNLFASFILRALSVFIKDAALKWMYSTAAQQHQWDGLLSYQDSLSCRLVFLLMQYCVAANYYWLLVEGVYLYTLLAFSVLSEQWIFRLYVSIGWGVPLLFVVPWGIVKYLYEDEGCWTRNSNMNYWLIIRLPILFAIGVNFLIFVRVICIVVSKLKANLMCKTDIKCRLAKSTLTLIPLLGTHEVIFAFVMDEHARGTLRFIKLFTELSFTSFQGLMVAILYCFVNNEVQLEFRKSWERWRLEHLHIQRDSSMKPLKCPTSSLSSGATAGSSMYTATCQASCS
Method in brief: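 HEK293 cells stably expressing human GLP-1 receptor, thawed, suspended in DMEM with 20 mM HEPES, 2 mM L-Glu, 0.5% FBS, 1% pen-strep. Compounds dissolved in DMSO, diluted in assay buffer to 1 × 10−13–1 × 10−6 M final, 30 min at 37 °C in 5% CO2. cAMP read by HTRF. EC50 as means ± SD of three individual experiments, n = 3.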

[2] = tested on: Mus musculus; assay: Antidiabetic activity in Kunming mouse assessed as reduction in blood glucose level at 25 nmol/kg, ip pretreated for 30 mins followed by glucose-challenge and measured after 15 to 120 mins by IPGTT; type: functional, organism-based
Method in brief: (§1)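 Male Kunming mice (20–25 g, n = 6) fasted overnight. Peptide or saline 25 nmol kg−1 ip at −30 min, ip glucose 2 g kg−1 at 0 min. Tail-vein blood glucose by glucometer at −30, 0, 15, 30, 60 and 120 min. Glucose AUC0–120min calculated; means ± SD.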

[3] = tested on: Mus musculus; assay: Antidiabetic activity in Kunming mouse assessed as reduction in blood glucose AUC at 25 nmol/kg, ip pretreated for 30 mins followed by glucose-challenge and measured after 15 to 120 mins by IPGTT; type: functional, organism-based; method in brief: as §1
[4] = biological target: Albumin (Homo sapiens, UniProt P02768); assay: Binding affinity to human serum albumin after 60 mins by ultrafiltration-based HPLC analysis; type: ADME; settings: human serum albumin, read-out: PB (converted)
Sequence of Albumin (P02768 whole entry): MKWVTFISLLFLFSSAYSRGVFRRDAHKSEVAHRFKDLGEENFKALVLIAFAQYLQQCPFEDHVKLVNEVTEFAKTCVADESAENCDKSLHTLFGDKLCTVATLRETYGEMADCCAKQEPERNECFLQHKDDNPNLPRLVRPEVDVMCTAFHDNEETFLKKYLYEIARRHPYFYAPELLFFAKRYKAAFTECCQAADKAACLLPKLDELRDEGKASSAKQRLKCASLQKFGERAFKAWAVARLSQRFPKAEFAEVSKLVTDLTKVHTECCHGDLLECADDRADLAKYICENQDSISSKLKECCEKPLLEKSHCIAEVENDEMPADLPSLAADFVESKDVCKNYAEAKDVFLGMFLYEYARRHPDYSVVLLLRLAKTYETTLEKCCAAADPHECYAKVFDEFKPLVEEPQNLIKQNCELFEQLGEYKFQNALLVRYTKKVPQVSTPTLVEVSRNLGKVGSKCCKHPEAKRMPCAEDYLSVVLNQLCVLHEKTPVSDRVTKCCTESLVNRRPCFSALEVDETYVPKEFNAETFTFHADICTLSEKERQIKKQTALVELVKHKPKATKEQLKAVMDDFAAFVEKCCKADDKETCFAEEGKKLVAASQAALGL
Method in brief: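 Peptide in PBS pH 7.4 (100 μg ml−1) mixed with HSA (10 mg ml−1 in PBS), incubated 60 min at 37 °C. Ultrafiltration through 30 kDa cutoff filter, 30 min at 3500 rpm. Free compound in filtrate by HPLC. Membrane adsorption checked (<4%). Repeated three times.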

[5] = Half life in Sprague-Dawley rat plasma at 0.5 mL by LC-MS/MS analysis; type: ADME, cell-free; settings: Sprague-Dawley
Method in brief: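 Plasma from male Sprague-Dawley rats (200–250 g). Peptide in PBS pH 7.4 added to initial 1000 ng ml−1 and incubated at 37 °C for 48 h. Samples at 2, 4, 8, 12, 24, 36, 48 h precipitated with acetonitrile containing 2% formic acid, centrifuged, analysed by LC-MS/MS in MRM mode. Degradation curves in triplicate.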

[6] = tested on: Mus musculus; assay: Hypoglycemic activity in C57BL/6J m+/+ Lepr db mouse assessed as blood glucose level at 25 nmol/kg, ip pretreated for 30 mins followed by glucose challenge and measured after 15 mins by IPGTT; type: functional
Method in brief: (§2)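 Male db/db mice (30–40 g, 9 weeks, n = 6) fasted 18 h. Saline or peptide 25 nmol kg−1 ip at −30 min, ip glucose 1 g kg−1 at 0 min. Tail-vein glucose by glucometer at −30, 0, 10, 15, 30, 45, 60, 120 min. Plasma insulin by mouse insulin ELISA. AUC0–120min for glucose and insulin calculated; means ± SD.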

[7] = tested on: Mus musculus; assay: Antidiabetic activity in C57BL/6J m+/+ Lepr db mouse assessed as plasma insulin level at 25 nmol/kg, ip pretreated for 30 mins followed by glucose challenge and measured after 15 mins by ELISA; type: functional; method in brief: as §2
[8] = tested on: Mus musculus; assay: Antidiabetic activity in C57BL/6J m+/+ Lepr db mouse assessed as increase in plasma insulin AUC (0 to 120 mins) at 25 nmol/kg, ip pretreated for 30 mins followed by glucose challenge by ELISA; type: functional, organism-based; method in brief: as §2
[9] = tested on: Mus musculus; assay: Hypoglycemic activity in non-fasting C57BL/6J m+/+ Lepr db mouse assessed as rebound time from the lowest glucose level (12 mmol/L) to diabetic glucose level (>15 mmol/L) at 25 nmol/kg, ip by glucometric method; type: functional
Method in brief: (§3)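 Non-fasting male db/db mice (30–40 g, 9 weeks, n = 6) with free food and water. Single ip dose at 0 h: liraglutide 25 nmol kg−1, test peptides 25 or 100 nmol kg−1, or saline. Blood glucose by glucometer at 0, 2, 4, 6, 12, 24, 48 h. Rebound time to >15 mmol L−1 and AUC0–48h derived; means ± SD.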

[10] = tested on: Mus musculus; assay: Hypoglycemic activity in non-fasting C57BL/6J m+/+ Lepr db mouse assessed as rebound time from the lowest glucose level (12 mmol/L) to diabetic glucose level (>15 mmol/L) at 100 nmol/kg, ip by glucometric method; type: functional; method in brief: as §3
[11] = tested on: Mus musculus; assay: Hypoglycemic activity in non-fasting C57BL/6J m+/+ Lepr db mouse assessed as reduction in blood glucose AUC (0 to 48 hrs) at 25 to 100 nmol/kg, ip by glucometric method; type: functional, organism-based; method in brief: as §3

In the case of `CC[C@H](C)[C@H](NC(=O)[C@H](CC(C)C)NC(=O)[C@H](Cc1c[nH]c2ccccc12)NC(=O)[C@H](CCC(=O)O)NC(=O)[C@@H](NC(=O)[C@H](Cc1ccccc1)NC(=O)[C@H](CCC(=O)O)NC(=O)[C@H](CCCCNC(=O)CC[C@H](NC(=O)CCCCCCCCCCCNC(=O)CC/C(C)=C/Cc1c(O)c2c(c(C)c1OC)COC2=O)C(=O)O)NC(=O)[C@H](C)NC(=O)[C@H](C)NC(=O)[C@H](CCC(=O)O)NC(=O)[C@H](CCC(=O)O)NC(=O)[C@H](CCC(=O)O)NC(=O)[C@H](CC(C)C)NC(=O)[C@H](Cc1ccc(O)cc1)NC(=O)[C@H](CCC(=O)O)NC(=O)[C@@H](NC(=O)[C@@H](NC(=O)[C@H](CC(=O)O)NC(=O)[C@H](CC(N)=O)NC(=O)[C@@H](NC(=O)[C@H](Cc1ccc(O)cc1)NC(=O)[C@@H](NC(=O)CNC(=O)[C@H](CCC(=O)O)NC(=O)CNC(=O)[C@@H](N)Cc1cnc[nH]1)[C@@H](C)O)[C@@H](C)O)C(C)C)[C@@H](C)O)[C@@H](C)CC)C(=O)N[C@@H](CCCCN)C(=O)NCC(=O)N[C@@H](CCCCN)C(=O)N1CCC[C@H]1C(=O)N[C@@H](CO)C(=O)N[C@@H](CO)C(=O)NCC(=O)N[C@@H](C)C(=O)N1CCC[C@H]1C(=O)N1CCC[C@H]1C(=O)N1CCC[C@H]1C(=O)N[C@@H](CO)C(=O)O` (H-HGEGTYTNDVTEYLEEEAAK([γGlu-12Ado-Mycophenolyl])EFIEWLIKGKPSSGAPPPS-OH), the EC50 [1] is reported as 5.2 nM, the Activity [2] is reported as “Active” and the Activity [3] is reported as “Active”. For the same compound, the fraction unbound at 1 h [4] was 0.152, the half-life [5] was 2050 min and the Activity [6] was 1.24e+07 nmol/L. The Activity [7] was 16.5 mIU/L, the Activity [8] was “Active” and the Time [9] was 18.9 h. For the same compound, the Time [10] was 30.4 h and the Activity [11] was “Active”.
